High-throughput results (PubChem)
An excerpt weighted towards active compounds, which were near 1.9% of everything screened.
aSyn 5UTR inh: MLPCN primary screen, SNCA 5' untranslated region; alpha-synuclein 5'UTR reporter, inhibitor activity; inhibition, % (tested at 7.5 µM); 300,000 tested, 0.82% active; in the data active = inhibition above about 60%;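 also: H4 neuroglioblastoma cells stably carrying SNCA 5'UTR luciferase fusion; 0% = DMSO wells and 100% = positive control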
APP transl inh: APP translation inhibition; SH-SY5Y APP 5'UTR-luciferase reporter, luminescence; inhibition, % at 2 µM; 190,000 tested, 0.82% active; AID 1285;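 active = inhibition above a set limit, derived from the sample mean plus 3 SD, cut at about 45% in these data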
Jurkat NFkB inh: inhibitors of the PMA/ionomycin-induced NF-kB reporter in Jurkat cells; PMA/ionomycin-induced NF-kB luciferase reporter, luminescence; inhibition, % at 4 µM; 330,000 tested, 0.53% active; in the data active = inhibition above about 50%
697 NFkB inh: inhibitors of the PMA/ionomycin-induced NF-kB reporter in 697 B cells; AID 435022; inhibition, % at 4 µM; 697 B-cell NF-kB luciferase reporter, 16 h; 330,000 tested, 0.33% active; in the data active = inhibition above about 35%
H9c2 TAG inh: inhibitors of triacylglycerol accumulation; inhibition, % at 12.5 µM; H9c2 cells, Nile Red lipid (TAG) fluorescence; cells loaded with 200 µM oleic acid; 230,000 tested, 0.66% active;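 active = pattern-corrected inhibition of lipid staining of at least 50% with the nuclear-stain viability signal not falling by more than 50%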;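 also: 0% = DMSO wells and 100% = triacsin C control wells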
Lipid droplet: modulators of hepatic lipid droplet formation; AML12 mouse hepatocytes, oleate lipid droplets, BODIPY imaging; inhibition, % at 6.5 µM; 240,000 tested, 0.4% active; AID 1656;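 active = lipid droplet intensity inhibited by at least 50%, with more than 500 cells counted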
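Assay system: AML12 mouse liver cells | Compound: 6.5 µM single-point dosing | Schedule: Overnight exposure | Technique: Fluorescence imaging, 20x objective, two fields per well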
H9c2 TAG conf: triacylglycerol accumulation inhibition, confirmation; inhibition, % at 12.5 µM; shares compounds with H9c2 TAG inh; AID 651629; 990 tested, 71% active; H9c2 lipid accumulation, Nile Red fluorescence; cells loaded with 200 µM oleic acid;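 active = mean inhibition across replicates of 40% or more; inactive = mean inhibition below 40%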;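 also: plate controls were DMSO only wells for no effect and Triacsin C treated wells for full effect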
Active calls of the source: *; . = not tested or not shown.

SMILES	aSyn 5UTR inh	APP transl inh	Jurkat NFkB inh	697 NFkB inh	H9c2 TAG inh	Lipid droplet	H9c2 TAG conf
CC(C)CC1NC(=O)N(CC(=O)Nc2ccc(OC(F)F)cc2)C1=O (stereo unspecified)	.	.	6	9	1	.	.
Cc1ccsc1/C=N/NC(=O)c1ccncc1	-25	-3	-6	-23	13	6	.
Cc1ccc(CNC(=O)c2ccc(N3CCC4(CC3)CC(c3cccc(Br)c3)=NO4)c(NC(=O)c3ccc(Cl)c([N+](=O)[O-])c3)c2)cc1	.	.	-5	9	2	.	.
CCC(C)C(=O)Nc1nc(C)c(-c2csc(Nc3cc(OC)ccc3OC)n2)s1 (stereo unspecified)	44	9	5	-12	25	.	.
C=CC[C@@H](CC(=O)N(CCO)Cc1ccccc1)C(=O)N[C@H](COC(=O)[C@@H](CC=C)Cc1ccc(F)cc1)Cc1ccccc1	.	.	-9	5	59*	.	68*
CCN(CC)CCC(c1ccc(N(C)C)cc1)c1c(OC)cc(OC)c2c(-c3ccccc3)cc(=O)oc12 (stereo unspecified)	.	.	6	-8	30	50	.
CC(C)[C@@H](C(=O)OCC(=O)Nc1ccc2c(c1)OCO2)N1C(=O)c2ccccc2C1=O	-3	-10	12	-6	1	9	.
C#CCOCCOCCOCCNc1nc(N2CCN(C(=O)[C@H]([C@@H](C)CC)n3cc([C@@H](N)Cc4ccc(O)cc4)nn3)CC2)nc(N2CCN(C(=O)[C@H]([C@@H](C)CC)n3cc([C@@H](N)CC(C)C)nn3)CC2)n1	-1	-7	4	-1	11	-1	.
COc1cc(C#Cc2c(-c3cncn3C)n(C)c3ccc(-c4ccc(OC)c(OC)c4)cc23)cc(OC)c1	.	.	-3	18	70*	.	69*
Cc1ccc(S(=O)(=O)N2CCOCC2)cc1N/N=C(\C#N)c1nc2ccccc2[nH]1	-47	19	-4	-13	21	43	.
CN(C)CCCn1c(=O)n(CCc2ccccc2)c(=O)c2c3c(sc21)CCCCC3	-45	.	11	-17	55*	17	50*
O=C(NCc1ccc2c(c1)OCO2)c1cc(-c2ccccn2)nc2ccccc12	13	-1	-1	-3	53*	58*	31
CC(C)(C)c1csc(NNC(=O)c2ccc(Br)cc2)n1	23	-34	-17	-12	55*	5	12
Cc1c(NC(=S)SCc2ccccc2)c(=O)n(-c2ccccc2)n1C	2	8	-3	12	3	-2	.
COc1cc2c(cc1OC)CN(C(=S)Nc1ccccc1Cl)CC2	8	0	-15	-11	62*	-6	6
Cc1ccc(C(=O)/C=C/Nc2cccc(O)c2)cc1	-194	-138	-70	-109	.	8	.
Cc1cc(C)c(NC(=O)CSc2nc3ccc(NC(=O)CSc4nnnn4Cc4ccccc4)cc3s2)c(C)c1	23	-5	0	-5	56*	.	42*
CSCC(=O)NC1CCCc2c1cnn2-c1ccc(C)c(C)c1 (stereo unspecified)	-39	.	-33	-26	5	7	.
Cc1cc(C)c2c(NC(=O)CCl)nn(C)c2n1	-65	7	13	11	26	10	.
C[C@H](O)[C@@H]1CN2CCc3c([nH]c4ccc(-c5ccc6c(c5)OCO6)cc34)[C@@H]2C[C@@H]1N(C)C(=O)Nc1cc(Cl)cc(Cl)c1	.	.	.	.	70*	.	89*
Nc1c(C(=O)Nc2ccccc2)c2nc3ccccc3nc2n1-c1ccc(O)cc1	13	.	5	9	64*	34	65*
Nc1nc(-c2cc(-c3ccccc3)no2)cs1	-174	.	-92	-198	.	23	.
COc1ccc([C@H]2C[C@H](O)[C@@H](n3cc(-c4ccc(F)cc4)nn3)CN2Cc2cccs2)cc1	.	.	.	.	59*	.	52*
Cc1cccc(NS(=O)(=O)c2ccc(C)c(C(=O)NCC(c3ccco3)N3CCCCC3)c2)c1 (stereo unspecified)	.	.	17	-10	-19	.	.
CCOc1ccc(-c2ccc(SCC(=O)NC3CCCCC3)nn2)cc1	-69	.	-104	-154	6	19	.
SMILES	aSyn 5UTR inh	APP transl inh	Jurkat NFkB inh	697 NFkB inh	H9c2 TAG inh	Lipid droplet	H9c2 TAG conf
CCc1nc2c(OCc3cc(Cl)cc(Cl)c3)cccn2c1N(C)C(=O)c1ccc(C)cc1	.	.	.	.	1	.	.
CC(C)(C)OC(=O)N1CCN(c2ccc(NC(=O)Cn3nnc(-c4ccccc4)n3)cc2)CC1	-52	14	3	3	62*	84*	18
CCOCC(=O)NC1CCc2cc(OC)c(OC)c(OC)c2-c2ccc(SC)c(=O)cc21 (stereo unspecified)	.	.	.	.	54*	.	38
Cc1cc(N2CCOCC2)n2nc(C(F)(F)F)c(-c3ccccc3)c2n1	13	.	.	.	.	37	.
COc1ccc(-c2oc3ccc(N4CCOCC4)cc3c2C#CCO)cc1	-92	.	13	-57	22	.	.
COc1ccc2[nH]c3c(c2c1)CCN1C(=O)C(CC(=O)NCC24CC5CC(CC(C5)C2)C4)C[C@H](C(=O)N2CCOCC2)[C@@]31CCC1CCCC1 (stereo partly specified)	.	.	.	-1	72*	.	73*
CCCCCc1cc(=O)oc2c(C(CCN3CCN(c4ccccc4)CC3)c3ccc(N(C)C)cc3)c(OC)cc(OC)c12 (stereo unspecified)	35	.	-2	16	73*	24	63*
COc1ccccc1C(=O)C1CCCN(Cc2cccc(OCCO)c2)C1 (stereo unspecified)	-3	.	2	5	.	-3	.
C=CC[C@@H](CC(=O)N(CCO)Cc1ccccc1)C(=O)N[C@@H](COC(=O)[C@@H](CC=C)Cc1ccc(F)cc1)Cc1ccccc1	.	.	2	-7	75*	.	62*
Cn1c(N)c(C(=O)c2ccc(C#N)cc2)c(=O)n(C)c1=O	6	-2	-21	7	.	7	.
COc1ccccc1/C=C/C(=O)OCc1nc2ccccc2c(=O)[nH]1	-37	14	12	-4	14	-4	.
CN(C)c1ccc(CN2CCC(C(=O)NC(c3ccc(F)cc3)c3ccc4ccccc4n3)CC2)cc1 (stereo unspecified)	.	.	.	.	56*	.	38
COC(=O)c1c(NC(=S)NN2CCN(C)CC2)sc2c1CCC(C)C2 (stereo unspecified)	-29	9	12	1	65*	6	84*
CN(Cc1ccccc1)C(=O)c1ccc(Nc2nc(C(N)Cc3ccccc3)cs2)nc1 (stereo unspecified)	.	.	.	.	52*	.	49*
Cc1ccc(Nc2nc(OC(C(F)(F)F)C(F)(F)F)nc(N3CCOCC3)n2)cc1	-15	2	-22	-9	100*	.	93*
Nc1ccc(C#Cc2ccc3sc4ccccc4c(=O)c3c2)cc1	-190	.	-53	-44	2	.	.
COc1ccc2nc(NC(=O)c3cccc(OCc4c(C)noc4C)c3)sc2c1	-57	86*	37	-113	58*	.	48*
